Sampled rows, rich in hits. Any-hit rate of the full collection: about 2%.
PPC-1+TRAIL kill: kills PPC-1 cancer cells in the presence of TRAIL | PPC-1 cells + TRAIL, ATPLite viability luminescence | cell killing (% activity), % at 4 µM or 5 µM | hit rate 0.41% among 220,000;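 active means cell killing above 50% in the first pass at 4 µM, then a duplicate retest at 5 µM averaging 50% or more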
FLuc act counter: firefly luciferase counter-screen for stimulation assays; ATPlite luciferase biochemical, luminescence, 10 min; 0 = ATP-free wells, 1 = DMSO control; 200,000 tested, under 10 active; AID 1027; activation factor at 10 µM;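 active means luciferase activation factor, scaled between plate controls, of at least 2 with compound at 10 µM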
Target sequence (P08659 whole entry, looked up): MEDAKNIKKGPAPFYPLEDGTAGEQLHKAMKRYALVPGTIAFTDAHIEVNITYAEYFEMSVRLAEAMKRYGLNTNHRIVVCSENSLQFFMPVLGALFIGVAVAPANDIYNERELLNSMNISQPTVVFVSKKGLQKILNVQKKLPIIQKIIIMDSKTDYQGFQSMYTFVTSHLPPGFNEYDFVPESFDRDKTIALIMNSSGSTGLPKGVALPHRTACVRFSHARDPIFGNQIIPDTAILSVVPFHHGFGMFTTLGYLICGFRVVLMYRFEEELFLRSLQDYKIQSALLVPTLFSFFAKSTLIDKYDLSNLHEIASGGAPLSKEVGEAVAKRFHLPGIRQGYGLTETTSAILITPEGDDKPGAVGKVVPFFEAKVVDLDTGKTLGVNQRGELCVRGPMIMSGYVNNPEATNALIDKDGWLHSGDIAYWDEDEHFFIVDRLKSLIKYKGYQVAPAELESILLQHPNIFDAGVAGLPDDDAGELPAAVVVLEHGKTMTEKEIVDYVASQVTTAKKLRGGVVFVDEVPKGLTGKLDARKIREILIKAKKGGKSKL
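Assay system – cell-free luciferase reagent · Medium – PBS-based ATP solution · Dosing – test compounds dosed from 2 mM stocks in 100% DMSO · Timing – 10 min, room temperature · Technique – light output (luminescence) · Measure – luminescence gain marking luciferase activators · Controls – No-ATP low control, compound-free enzyme-plus-ATP high control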
FLuc inh counter: counter-screen for luciferase assay inhibitors: firefly luciferase inhibition | inhibition, % at 10 µM | P08659 | ATPLite firefly luciferase biochemical luminescence, 10 min | hit rate 1.5% among 200,000;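 active means inhibition above about 50% when tested at 10 µM, limit read from the data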
HSP90 refold inh: inhibitors of HSP90 luciferase refolding in rabbit reticulocyte lysate; luciferase refolding luminescence, 3 h; hit rate 0.91% among 290,000; inhibition, % at 5.6 µM;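 active means inhibition above the screen-wide mean plus 3 SD, computed separately per campaign, cut at about 16% in these data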;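 further: inhibitors lower the luminescence because luciferase stays unfolded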
C8 TRAIL sens: sensitizes caspase-8 expressing cells to TRAIL. AID 624354. hit rate 1% among 360,000. inhibition (viability loss, TRAIL sensitization), % at 10 µM. NB7+C8 cells + TRAIL, ATPlite viability luminescence;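 active means compounds causing at least 50% loss of cell viability in the single-dose screen, relative to plate controls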
Large screens that a line does not name were inactive.

CN(C)CCCN(C(=O)c1ccc(S(=O)(=O)N(C)C2CCCCC2)cc1)c1nc2ccc(F)cc2s1	none (no result: PPC-1+TRAIL kill, FLuc act counter, FLuc inh counter)
Cc1[nH]c2ccccc2c1C(=O)CSC(=S)N1CCCCC1	FLuc inh counter 55
CN(C)CCC(=O)N1C/C(=C/c2ccccc2)C(=O)/C(=C\c2ccccc2)C1	C8 TRAIL sens 95 (no result: PPC-1+TRAIL kill, FLuc act counter, FLuc inh counter, HSP90 refold inh)
Cc1ccc(C=Nc2ccccc2C#N)s1	FLuc inh counter 76
CCOC(=O)c1c(CSC(=N)N)n(-c2ccc(C)cc2)c2cc(Br)c(OC(C)=O)cc12	C8 TRAIL sens 93
N/C(=N\OC(=O)c1ccc(Cl)cc1)c1ccn[nH]1	C8 TRAIL sens 83 (no result: PPC-1+TRAIL kill, FLuc act counter, FLuc inh counter)
CCc1nc2c(OCc3ccc(Cl)cc3Cl)cccn2c1N(C)C(=O)CC(C)C	none (no result: PPC-1+TRAIL kill, FLuc act counter, FLuc inh counter, HSP90 refold inh)
Cc1cc(N2CCCC2)nc2ccccc12	none
Cc1cc(C)cc(NC(=S)Nc2cccc3cnccc23)c1	none
CCCN(C(=O)COC(=O)Cn1c(=O)oc2ccccc21)c1c(N)n(Cc2ccccc2)c(=O)[nH]c1=O	none (no result: PPC-1+TRAIL kill, FLuc act counter, FLuc inh counter, HSP90 refold inh)
COc1ccc(C2=Nc3ccccc3N(C(=O)c3ccc(C(F)(F)F)cc3)C2C(=O)Nc2ccc3c(c2)OCCO3)cc1 (stereo not drawn)	none (no result: PPC-1+TRAIL kill, FLuc act counter, FLuc inh counter, HSP90 refold inh)
O=C(/C=C/c1ccccc1)NC(NC(=S)Nc1ccc(Cl)cc1)C(Cl)(Cl)Cl (stereo not drawn)	C8 TRAIL sens 52
Brc1ccc(-c2nnc3sc(CN4CCC5(CC4)OCCO5)cn23)cc1	C8 TRAIL sens 66
CCc1nc2ccc(C(=O)N(C)CCN(C)C)cn2c1N(C)CCC(C)C	none (no result: PPC-1+TRAIL kill, FLuc act counter, FLuc inh counter, HSP90 refold inh)
Cc1ccnc(NC(=O)c2sc3ccccc3c2Cl)c1	PPC-1+TRAIL kill 76, FLuc inh counter 92, C8 TRAIL sens 92
O=C(NC(=S)Nc1ncccn1)c1ccc(Cl)cc1Cl	FLuc inh counter 64
CCc1nc2ccc(C(=O)Nc3ccc4c(c3)OCC(=O)N4)cn2c1N(C)Cc1nccn1C	none (no result: PPC-1+TRAIL kill, FLuc act counter, FLuc inh counter, HSP90 refold inh)
Cc1ccc2nc(-c3ccc(NS(=O)(=O)c4ccc(F)c(F)c4)cc3)sc2c1	FLuc inh counter 55
Cc1ccc(/C(N)=N/OC(=O)c2cccs2)cc1	FLuc inh counter 74
Cc1ccc(C(=O)COC(=O)c2cccc(NC(=O)c3ccc([N+](=O)[O-])cc3[N+](=O)[O-])c2)cc1	FLuc inh counter 96
CN(C(=O)c1ccco1)c1nc2c(s1)CCCC2	FLuc inh counter 77, C8 TRAIL sens 59
COc1ccc(OCC(=O)O/N=C(\N)Cc2cccs2)cc1	none
COc1ccc(C2C(C(=O)N3CCN(c4ccccc4)CC3)c3ccccc3C(=O)N2C)cc1OC (stereo not drawn)	C8 TRAIL sens 68
COC(=O)C1=C(C)N(CCCC(=O)O)C(=O)NC1c1ccc([N+](=O)[O-])cc1 (stereo not drawn)	none (no result: PPC-1+TRAIL kill, FLuc act counter, FLuc inh counter, HSP90 refold inh)
CCCCC(OC(=O)c1ccco1)C(=O)NCc1ccc(C)cc1 (stereo not drawn)	none (no result: PPC-1+TRAIL kill, FLuc act counter, FLuc inh counter)
N/C(=N\OC(=O)c1cccs1)c1cccc(Br)c1	FLuc inh counter 87
COc1ccc(N2C(=O)C(C)(C)C2c2c(O)ccc3ccccc23)cc1 (stereo not drawn)	HSP90 refold inh 17 (no result: PPC-1+TRAIL kill, FLuc act counter, FLuc inh counter)
Cc1ccc(C(=O)Nc2ccccc2C(=O)NC(Cc2ccccc2)C(=O)O)cc1 (stereo not drawn)	none
CCOC(=O)c1ccc2nc(NC(=O)c3ccco3)sc2c1	FLuc inh counter 51
CCc1ccc2oc(-c3cc(N)ccc3O)nc2c1	FLuc inh counter 88, C8 TRAIL sens 65
COc1ccc(N(C(=O)Cc2cccs2)C(C(=O)NC2CCCC2)c2ccncc2)cc1OC (stereo not drawn)	none (no result: PPC-1+TRAIL kill, FLuc act counter, FLuc inh counter)
OC(CC#CCN1CCCC1)(c1ccccc1)c1ccccc1	none (no result: FLuc act counter, FLuc inh counter)
Cc1csc(NC(=O)Cc2ccc(Br)cc2)n1	none (no result: PPC-1+TRAIL kill, FLuc act counter, FLuc inh counter)
N/C(=N\OC(=O)c1ccccc1Cl)c1ccc(Cl)cc1	FLuc inh counter 56, C8 TRAIL sens 83
O=C(Nc1ccc(F)cc1)c1csc(Cc2ccccc2)n1	FLuc inh counter 52.7
Oc1ccc(/C=N\Nc2nncc(-c3ccccc3)n2)cc1	none (no result: FLuc act counter, FLuc inh counter)
O=C(Nc1nc(-c2nc3ccccc3s2)cs1)C1CC1	FLuc inh counter 54, C8 TRAIL sens 52
Cn1cnnc1SCC(=O)Nc1nc(-c2ccccc2)cs1	none
CC1(C(=O)NS(=O)(=O)c2ccc(Cl)cc2)CCN1C(=O)C/C=C/c1ccccc1 (stereo not drawn)	none (no result: PPC-1+TRAIL kill, FLuc act counter, FLuc inh counter, HSP90 refold inh)
CCc1ccc(CN(C)C(=O)C2CCC(=O)N(Cc3ccccn3)C2)cc1 (stereo not drawn)	none (no result: PPC-1+TRAIL kill, FLuc act counter, FLuc inh counter)
CN(C)CCCN(C(=O)c1ccc(S(=O)(=O)N(C)C2CCCCC2)cc1)c1nc2ccc(Br)cc2s1	C8 TRAIL sens 58 (no result: PPC-1+TRAIL kill, FLuc act counter, FLuc inh counter)
CC(C)(C)NC(=O)C[C@H]1C[C@H](C(=O)N2CCOCC2)[C@@]2(C)c3[nH]c4ccc(Cl)cc4c3CCN2C1=O	none (no result: PPC-1+TRAIL kill, FLuc act counter, FLuc inh counter, HSP90 refold inh)
COc1cccc(/C=C2\CCc3ccccc3C2=O)c1	C8 TRAIL sens 82 (no result: FLuc act counter, FLuc inh counter)
C/C(=N\Nc1nc2ccccc2[nH]1)c1ccc2c(c1)OCCO2	FLuc inh counter 78
